Test results from ChEMBL document CHEMBL1165950, “Design and synthesis of new potent anticancer pyrazoles with high FLT3 kinase inhibitory selectivity” (Bioorg Med Chem, 2010).

Legend:
Assay type in all cases: functional
M14 [1] = test: Cytotoxicity against human M14 cells assessed as cell growth at 100 nM after 48 hrs by sulforhodamine B assay; conditions: M14, 48 h, read-out: Activity
MOLT-4 [2] = test: Cytotoxicity against human MOLT4 cells assessed as cell growth at 10 uM; conditions: read-out: Activity
In short: (§1)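 NCI-60 screen: cells grown in RPMI 1640 with 5% FBS and 2 mM L-glutamine, plated at 5000–40,000 cells/well according to doubling time, and preincubated 24 h at 37 °C, 5% CO2. The single 10 µM dose (DMSO stock) was added, then incubated 48 h. Cells were TCA-fixed and stained with 0.4% SRB, read at 515 nm, and growth % calculated against time-zero and control plates.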

HOP-92 [3] = test: Cytotoxicity against human HOP92 cells assessed as cell growth at 0.001 uM after 48 hrs by sulforhodamine B assay; conditions: HOP-92, 48 h, read-out: Activity
[4] = Growth inhibition of human NCI60 cells at 10 uM after 48 hrs by sulforhodamine B assay relative to control; conditions: NCI60, 48 h, read-out: GI
In short: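 Single-dose NCI screen at 10 µM across the 60-line panel, 48 h exposure at 37 °C after a 24 h preincubation. Adherent cells were fixed with cold TCA and stained with 0.4% SRB, and absorbance was read at 515 nm. Inhibition % was taken as 100 minus growth %, and the mean across all lines was reported.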

KM12 = test: Cytotoxicity against human KM12 cells assessed as cell growth at 100 nM after 48 hrs by sulforhodamine B assay; conditions: KM12, 48 h, read-out: Activity
SF-539 = test: Cytotoxicity against human SF539 cells assessed as cell growth at 10 uM after 48 hrs by sulforhodamine B assay; conditions: SF-539, 48 h, read-out: Activity
K562 = test: Growth inhibition of human K562 cells after 48 hrs by sulforhodamine B assay; conditions: K562, 48 h
In short: (§2)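 NCI 60-cell screen, five-dose mode. Cells grown in RPMI 1640 with 5% FBS and 2 mM L-glutamine and plated at 5000-40,000 cells/well according to doubling time. After 24 h preincubation, a Tz plate was TCA-fixed. Five concentrations (10-fold or 1/2 log dilutions) were applied for 48 h at 37 °C. SRB staining read at 515 nm. IC50 taken from [(Ti-Tz)/(C-Tz)]×100 = 50.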

M14 [5] = test: Cytotoxicity against human M14 cells assessed as cell growth at 10 uM; conditions: read-out: Activity; in short: as §1
CCRF-CEM = test: Growth inhibition of human CCRF-CEM cells after 48 hrs by sulforhodamine B assay
In short: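 NCI five-dose SRB assay in RPMI 1640 with 5% FBS and 2 mM L-glutamine. Cells were preincubated 24 h, then exposed 48 h at 37 °C to five concentrations (10-fold or half-log serial dilutions from DMSO stocks). TCA fixation, SRB staining, and absorbance at 515 nm followed. IC50 was taken where [(Ti−Tz)/(C−Tz)]×100 = 50, with Tz as time-zero cell density.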

786-0 = test: Cytotoxicity against human 786-0 cells assessed as cell growth at 1 uM after 48 hrs by sulforhodamine B assay; conditions: 786-0, 48 h, read-out: Activity
In short: (§3)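 NCI-60 five-dose screen. Cells were grown in RPMI 1640 with 5% FBS and 2 mM L-glutamine, plated at 5000–40,000 cells/well and preincubated for 24 h. Time-zero plates were TCA-fixed. DMSO-solubilized drug was added at five concentrations (10-fold or ½-log serial dilutions) for 48 h at 37 °C, 5% CO2. Cells were TCA-fixed, stained with 0.4% SRB and read at 515 nm. Percent growth used time-zero, control and test absorbances.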

HCC 2998 = test: Cytotoxicity against human HCC2998 cells assessed as cell growth at 0.01 uM after 48 hrs by sulforhodamine B assay; conditions: HCC 2998, 48 h, read-out: Activity
NCI-H460 = test: Cytotoxicity against human NCI-H460 cells assessed as cell growth at 10 uM; conditions: read-out: Activity; in short: as §1
NCI-H23 = test: Cytotoxicity against human NCI-H23 cells assessed as cell growth at 10 uM; conditions: read-out: Activity; in short: as §1
ACHN = test: Cytotoxicity against human ACHN cells assessed as cell growth at 10 uM after 48 hrs by sulforhodamine B assay; conditions: read-out: Activity; in short: as §3
OVCAR-3 [6] = test: Cytotoxicity against human OVCAR-3 cells assessed as cell growth at 0.001 uM after 48 hrs by sulforhodamine B assay; conditions: OVCAR-3, 48 h, read-out: Activity
U-251 = test: Growth inhibition of human U251 cells after 48 hrs by sulforhodamine B assay; conditions: U-251, 48 h; for CC50: read-out: LC50 (the source's name); in short: as §2
SK-MEL-28 = test: Cytotoxicity against human SK-MEL-28 cells assessed as cell growth at 10 uM; conditions: read-out: Activity; in short: as §1
SK-OV-3 = test: Cytotoxicity against human SKOV3 cells assessed as cell growth at 0.01 uM after 48 hrs by sulforhodamine B assay; conditions: SK-OV-3, 48 h, read-out: Activity
TK-10 = test: Cytotoxicity against human TK10 cells assessed as cell growth at 100 nM after 48 hrs by sulforhodamine B assay; conditions: TK-10, 48 h, read-out: Activity
SNB-19 = test: Cytotoxicity against human SNB19 cells assessed as cell growth at 1 uM after 48 hrs by sulforhodamine B assay; conditions: SNB-19, 48 h, read-out: Activity
MOLT-4 [7] = test: Cytotoxicity against human MOLT4 cells assessed as cell growth at 10 uM after 48 hrs by sulforhodamine B assay; conditions: MOLT-4, 48 h, read-out: Activity
BT-549 = test: Cytotoxicity against human BT549 cells assessed as cell growth at 1 uM after 48 hrs by sulforhodamine B assay; conditions: BT-549, 48 h, read-out: Activity; in short: as §3
MOLT-4 [8] = test: Growth inhibition of human MOLT4 cells after 48 hrs by sulforhodamine B assay; conditions: MOLT-4, 48 h; in short: as §2
OVCAR-3 [9] = test: Growth inhibition of human OVCAR-3 cells after 48 hrs by sulforhodamine B assay; conditions: OVCAR-3, 48 h; for CC50: read-out: LC50 (the source's name); in short: as §2
HOP-62 = test: Cytotoxicity against human HOP62 cells assessed as cell growth at 1 uM after 48 hrs by sulforhodamine B assay; conditions: HOP-62, 48 h, read-out: Activity
[10] = Cytotoxicity against human […] cells assessed as cell growth at 0.001 uM after 48 hrs by sulforhodamine B assay; conditions: read-out: Activity
HOP-92 [11] = test: Growth inhibition of human HOP92 cells after 48 hrs by sulforhodamine B assay; conditions: HOP-92, 48 h; for CC50: read-out: LC50 (the source's name); in short: as §2
SF-268 = test: Growth inhibition of human SF268 cells after 48 hrs by sulforhodamine B assay; conditions: SF-268, 48 h; for CC50: read-out: LC50 (the source's name); in short: as §2

Compound: COc1cc(C)cc(-c2nn(CC#N)cc2-c2ccc(-c3cccc(C(C)=O)c3)nc2)c1
- growth at 0.1 µM (M14 [1]): 58%
- growth at 10 µM (MOLT-4 [2]): 28.1%
- growth at 0.001 µM (HOP-92 [3]): 84%
- inhibition of growth at 10 µM [4]: 78.7%
- growth at 0.1 µM (KM12): 75%
- growth at 10 µM (SF-539): -48%
- GI50 (K562): 0.365 µM
- LC50 (50% net cell kill) (K562): > 100 µM
- TGI (K562): > 100 µM
- growth at 10 µM (M14 [5]): 6.52%
- GI50 (CCRF-CEM): 2.61 µM
- LC50 (CCRF-CEM): > 100 µM
- TGI (CCRF-CEM): > 100 µM
- growth at 1 µM (786-0): 15%
- growth at 0.01 µM (HCC 2998): 87%
- growth at 10 µM (NCI-H460): 17.4%
- growth at 10 µM (NCI-H23): 25.1%
- growth at 10 µM (ACHN): 4%
- growth at 0.001 µM (OVCAR-3 [6]): 102%
- GI50 (U-251): 3.17 µM
- TGI (U-251): 13.5 µM
- CC50 (U-251): > 100 µM
- growth at 10 µM (SK-MEL-28): 44.7%
- growth at 0.01 µM (SK-OV-3): 101%
- growth at 0.1 µM (TK-10): 101%
- growth at 1 µM (SNB-19): 39%
- growth at 10 µM (MOLT-4 [7]): 14%
- growth at 1 µM (BT-549): 5%
- GI50 (MOLT-4 [8]): 3.35 µM
- LC50 (MOLT-4 [8]): > 100 µM
- TGI (MOLT-4 [8]): > 100 µM
- GI50 (OVCAR-3 [9]): 1.34 µM
- TGI (OVCAR-3 [9]): 3.3 µM
- CC50 (OVCAR-3 [9]): 8.13 µM
- growth at 1 µM (HOP-62): 16%
- growth at 0.001 µM [10]: 100%
- GI50 (HOP-92 [11]): 2.63 µM
- TGI (HOP-92 [11]): 9.09 µM
- CC50 (HOP-92 [11]): > 100 µM
- GI50 (SF-268): 4.07 µM
- TGI (SF-268): 81.4 µM
- CC50 (SF-268): > 100 µM

Compound: COc1cc(C)cc(-c2c(-c3ccnc(-c4ccc(C(C)=O)cc4)c3)cnn2CC#N)c1
- growth at 0.1 µM (M14 [1]): 79%
- growth at 10 µM (MOLT-4 [2]): 58%
- growth at 0.001 µM (HOP-92 [3]): 84%
- inhibition of growth at 10 µM [4]: 33.4%
- growth at 0.1 µM (KM12): 85%
- growth at 10 µM (SF-539): -34%
- GI50 (K562): 0.795 µM
- LC50 (50% net cell kill) (K562): > 100 µM
- TGI (K562): > 100 µM
- growth at 10 µM (M14 [5]): 50.5%
- GI50 (CCRF-CEM): 2.97 µM
- LC50 (CCRF-CEM): > 100 µM
- TGI (CCRF-CEM): > 100 µM
- growth at 1 µM (786-0): 10%
- growth at 0.01 µM (HCC 2998): 98%
- growth at 10 µM (NCI-H460): 104%
- growth at 10 µM (NCI-H23): 83.7%
- growth at 10 µM (ACHN): 24%
- growth at 0.001 µM (OVCAR-3 [6]): 103%
- GI50 (U-251): 2.89 µM
- TGI (U-251): > 100 µM
- CC50 (U-251): > 100 µM
- growth at 10 µM (SK-MEL-28): 62%
- growth at 0.01 µM (SK-OV-3): 98%
- growth at 0.1 µM (TK-10): 111%
- growth at 1 µM (SNB-19): 60%
- growth at 10 µM (MOLT-4 [7]): 14%
- growth at 1 µM (BT-549): 17%
- GI50 (MOLT-4 [8]): 2.63 µM
- LC50 (MOLT-4 [8]): > 100 µM
- TGI (MOLT-4 [8]): > 100 µM
- GI50 (OVCAR-3 [9]): 2.61 µM
- TGI (OVCAR-3 [9]): 8.05 µM
- CC50 (OVCAR-3 [9]): > 100 µM
- growth at 1 µM (HOP-62): 19%
- growth at 0.001 µM [10]: 95%
- GI50 (HOP-92 [11]): 1.46 µM
- TGI (HOP-92 [11]): 7.56 µM
- CC50 (HOP-92 [11]): > 100 µM
- GI50 (SF-268): 3.14 µM
- TGI (SF-268): > 100 µM
- CC50 (SF-268): > 100 µM

Compound: COc1cc(C)cc(-c2c(-c3ccnc(-c4ccc(N(C)C)cc4)c3)cnn2CC#N)c1
- growth at 0.1 µM (M14 [1]): -16%
- growth at 10 µM (MOLT-4 [2]): 9.77%
- growth at 0.001 µM (HOP-92 [3]): 26%
- inhibition of growth at 10 µM [4]: 88.4%
- growth at 0.1 µM (KM12): -36%
- growth at 10 µM (SF-539): 2%
- GI50 (K562): 0.0584 µM
- LC50 (50% net cell kill) (K562): > 100 µM
- TGI (K562): 3.82 µM
- growth at 10 µM (M14 [5]): -17.5%
- GI50 (CCRF-CEM): 0.237 µM
- LC50 (CCRF-CEM): > 100 µM
- TGI (CCRF-CEM): > 100 µM
- growth at 1 µM (786-0): 2%
- growth at 0.01 µM (HCC 2998): 30%
- growth at 10 µM (NCI-H460): -5.33%
- growth at 10 µM (NCI-H23): -10.3%
- growth at 10 µM (ACHN): 16%
- growth at 0.001 µM (OVCAR-3 [6]): 98%
- GI50 (U-251): 0.178 µM
- TGI (U-251): > 100 µM
- CC50 (U-251): > 100 µM
- growth at 10 µM (SK-MEL-28): 42.1%
- growth at 0.01 µM (SK-OV-3): 47%
- growth at 0.1 µM (TK-10): 44%
- growth at 1 µM (SNB-19): 36%
- growth at 10 µM (MOLT-4 [7]): 1%
- growth at 1 µM (BT-549): -29%
- GI50 (MOLT-4 [8]): 0.271 µM
- LC50 (MOLT-4 [8]): > 100 µM
- GI50 (OVCAR-3 [9]): 0.03 µM
- CC50 (OVCAR-3 [9]): > 100 µM
- growth at 1 µM (HOP-62): 31%
- growth at 0.001 µM [10]: 100%
- GI50 (HOP-92 [11]): < 0.01 µM
- TGI (HOP-92 [11]): 0.0553 µM
- CC50 (HOP-92 [11]): > 100 µM
- GI50 (SF-268): 0.302 µM
- TGI (SF-268): > 100 µM
- CC50 (SF-268): > 100 µM
